Reference: ChEMBL document CHEMBL4622840, “Microbial transformation of glycyrrhetinic acid derivatives by Bacillus subtilis ATCC 6633 and Bacillus megaterium CGMCC 1.1741” (Bioorg Med Chem, 2020)

Key:
[1] = Cytotoxicity against mouse RAW264.7 cells assessed as cell viability; type: cell-based; parameters: concentration or dose not given beside the values; details: read-out: Activity
RAW264.7 = experiment: Antiinflammatory activity in mouse RAW264.7 cells assessed as inhibition of NO production preincubated for 1 hr followed by LPS stimulation measured after 24 hrs by Griess reagent based assay; type: functional, cell-based
How it was run: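 RAW 264.7 macrophages kept at 37 °C under 5% CO2. Cells were exposed to compound for 1 h, then stimulated with LPS at 1.0 μg/mL. After 24 h, nitrite/NO in the medium was read with Griess reagent.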

[2] = Mus musculus, RAW264.7, read-out: IC50

Row | IC50 (RAW264.7; raw264.7) | IC50 (RAW264.7; [2]) | Compound | viability [1]
1 | Not Active | – | CC1(C)CC[C@]2(C(=O)O)CC[C@]3(C)C(=CC(=O)[C@@H]4[C@@]5(C)CC[C@H](O)C(C)(C)[C@@H]5CC[C@]43C)[C@@H]2C1 | 111%
2 | – | 38.3 µM | CC1(C)C(=O)CC[C@]2(C)[C@H]3CC=C4[C@@H]5C[C@@](C)(CO)CC[C@]5(C)CC[C@@]4(C)[C@]3(C)CC[C@@H]12 | 110%
3 | – | 11.1 µM | CC1(C)CC[C@]2(C(=O)O[C@@H]3O[C@H](CO)[C@@H](O)[C@H](O)[C@H]3O)CC[C@]3(C)C(=CC(=O)[C@@H]4[C@@]5(C)CC[C@H](O)C(C)(C)[C@@H]5CC[C@]43C)[C@@H]2C1 | 82.7%
4 | – | 0.07 µM | CC1(C)[C@@H](O)CC[C@]2(C)[C@H]3CC=C4[C@@H]5C[C@@](C)(CO)CC[C@]5(C)C[C@H](O)[C@@]4(CO)[C@]3(C)[C@@H](O)C[C@@H]12 | 107%
5 | Not Active | – | CC1(C)[C@@H](O[C@@H]2O[C@H](CO)[C@@H](O)[C@H](O)[C@H]2O)CC[C@]2(C)[C@H]3C(=O)C=C4[C@@H]5C[C@@](C)(C=O)CC[C@]5(C)CC[C@@]4(C)[C@]3(C)CC[C@@H]12 | 7.33%
6 | Not Active | – | CC1(C)[C@@H](O[C@@H]2O[C@H](CO)[C@@H](O)[C@H](O)[C@H]2O)CC[C@]2(C)[C@H]3C(=O)C=C4[C@@H]5C[C@@](C)(C(=O)O[C@@H]6O[C@H](CO)[C@@H](O)[C@H](O)[C@H]6O)CC[C@]5(C)CC[C@@]4(C)[C@]3(C)CC[C@@H]12 | 121%
7 | Not Active | – | CC1(C)[C@@H](O)CC[C@]2(C)[C@H]3[C@H](O)C=C4[C@@H]5C[C@@](C)(CO)CC[C@]5(C)C[C@H](O)[C@@]4(C)[C@]3(C)[C@@H](O)C[C@@H]12 | 112%
8 | Not Active | – | CC1(C)[C@@H](O)CC[C@]2(C)C3[C@H](O)C=C4[C@@H]5C[C@@](C)(CO)CC[C@]5(C)CC[C@@]4(C=O)[C@]3(C)[C@@H](O)C[C@@H]12 (stereo not given in full) | 130%
9 | Not Active | – | CC1(C)[C@@H](O)CC[C@]2(C)[C@H]3C(=O)C=C4[C@@H]5C[C@@](C)(C(=O)O[C@@H]6O[C@H](CO)[C@@H](O)[C@H](O)[C@H]6O)CC[C@]5(C)CC[C@@]4(C)[C@]3(C)CC[C@@H]12 | 94.8%
10 | Not Active | – | CC1(C)[C@@H](O[C@@H]2O[C@H](CO)[C@@H](O)[C@H](O)[C@H]2O)CC[C@]2(C)[C@H]3C(=O)C=C4[C@@H]5C[C@@](C)(CO)CC[C@]5(C)CC[C@@]4(C)[C@]3(C)CC[C@@H]12 | 1.22%
11 | – | 68.9 µM | CC1(C)[C@@H](O)CC[C@]2(C)C3=CC=C4[C@@H]5C[C@@](C)(CO)CC[C@]5(C)C[C@H](O)[C@@]4(CO)[C@]3(C)[C@@H](O)C[C@@H]12 | 130%
12 | – | 47.2 µM | CC1(C)[C@@H](O)CC[C@]2(C)[C@H]3C(=O)C=C4[C@@H]5C[C@@](C)(C=O)CC[C@]5(C)CC[C@@]4(C)[C@]3(C)CC[C@@H]12 | 89.6%
13 | – | 0.64 µM | CC1(C)[C@@H](O)CC[C@]2(C)[C@H]3CC=C4[C@@H]5[C@H](O)[C@@](C)(CO)CC[C@]5(C)C[C@H](O)[C@@]4(C)[C@]3(C)[C@@H](O)C[C@@H]12 | 125%
14 | Not Active | – | CC1(C)[C@@H](O)CC[C@]2(C)[C@H]3CC=C4[C@@H]5C[C@@](C)(C(=O)O)CC[C@]5(C)CC[C@@]4(CO)[C@]3(C)[C@@H](O)C[C@@H]12 | 114%
15 | Not Active | – | CC1(C)[C@@H](O)CC[C@]2(C)[C@H]3CC=C4[C@@H]5C[C@@](C)(CO)CC[C@]5(C)C[C@H](O)[C@@]4(C)[C@]3(C)[C@@H](O)C[C@@H]12 | 120%
16 | Not Active | – | CC1(C)[C@@H](O)CC[C@]2(C)[C@H]3C(=O)C=C4[C@@H]5C[C@@](C)(C(=O)O)CC[C@]5(C)CC[C@@]4(C)[C@]3(C)CC[C@@H]12 [ENOXOLONE] | 4.04%

Row | Compound | IC50 (RAW264.7; raw264.7) | IC50 (RAW264.7; [2]) | viability [1]
17 | CC1(C)[C@@H](O)CC[C@]2(C)[C@H]3C(=O)C=C4[C@@H]5C[C@@](C)(CO)CC[C@]5(C)CC[C@@]4(C)[C@]3(C)CC[C@@H]12 | – | 50.3 µM | 56.6%
18 | CC1(C)[C@@H](O)CC[C@]2(C)[C@H]3CC=C4[C@@H]5C[C@@](C)(CO)CC[C@]5(C)CC[C@@]4(C)[C@]3(C)CC[C@@H]12 | – | 48.2 µM | 102%
19 | CC1(C)[C@@H](O)CC[C@]2(C)[C@H]3CC=C4[C@@H]5C[C@@](C)(C(=O)O)CC[C@]5(C)CC[C@@]4(C)[C@]3(C)CC[C@@H]12 | – | 25.6 µM | 83.4%
20 | O=c1c(O)c(-c2ccc(O)c(O)c2)oc2cc(O)cc(O)c12 [QUERCETIN] | – | 4.53 µM | 106%
